# Calls of active or inactive are those of the source. The rule behind the calls is not given here.
# Tests used:
# [1] = Displacement of [3H]5-HT from 5-hydroxytryptamine 1 receptor of rat cortical membrane homogenates
# [2] = target: Serotonin 2 (5-HT2) receptor (Rattus norvegicus, UniProt P30994+P08909+P14842); test: Displacement of [3H]ketanserin from 5-hydroxytryptamine 2 receptor of rat cortical membrane homogenates
# [3] = test system: Rattus norvegicus; test: Compound was evaluated in tests of stimulus generalization using animals trained to discriminate DOM from saline, and the drug appropriate responding at dose of 0.6 mg/kg; type: functional
# How it was run: (§1)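 Male Sprague-Dawley rats (n = 10) trained to discriminate 1.0 mg/kg DOM HCl from saline on a two-lever operant task, VI 15-s food reinforcement. Test doses were given ip in random order, 15 min pre-session, with at least three training sessions between tests. Responding was scored in a 2.5-min extinction session. Rats with fewer than five total responses were counted as disrupted.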
# [4] = test system: Rattus norvegicus; test: Stimulus generalization studies in TFMPP trained animals and the number of animals responding /number to receive dose of drug was determined at dose of 3.5 mg/kg; 2/3; type: functional
# [5] = test system: Rattus norvegicus; test: Stimulus generalization studies in TFMPP trained animals and the number of animals responding /number to receive dose of drug was determined at dose of 3 mg/kg; 2/3; type: functional
# [6] = test system: Rattus norvegicus; test: Compound was evaluated in tests of stimulus generalization using animals trained to discriminate DOM from saline, and the mean responses per min at dose of 5.0 mg/kg; type: functional; how it was run: as §1
# [7] = test system: Rattus norvegicus; test: Compound was evaluated in tests of stimulus generalization using animals trained to discriminate DOM from saline, and the mean responses per min at dose of 2.5 mg/kg; type: functional; how it was run: as §1
# [8] = test system: Rattus norvegicus; test: Compound was evaluated in stimulus generalization test using animals trained to discriminate TFMPP from saline, and the mean responses per min at dose of 3.5 mg/kg; type: functional
# How it was run: (§2)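 Male Sprague-Dawley rats (n = 6) trained to discriminate 0.5 mg/kg TFMPP HCl from saline on a two-lever operant task, VI 15-s food reward. Challenge doses were given ip in random order 15 min before a 2.5-min extinction test, with at least three training sessions between tests. Fewer than five total responses was scored as disruption.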
# [9] = test system: Rattus norvegicus; test: Compound was evaluated in stimulus generalization test using animals trained to discriminate TFMPP from saline, and the mean responses per min at dose of 3.0 mg/kg; type: functional; how it was run: as §2
# [10] = test system: Rattus norvegicus; test: Compound was evaluated in stimulus generalization test using animals trained to discriminate TFMPP from saline, and the drug appropriate responding at dose of 4.0 mg/kg; Not responding; type: functional, organism-based; parameters: dose 4 mg/kg; how it was run: as §2
# [11] = test system: Rattus norvegicus; test: Compound was evaluated in tests of stimulus generalization using animals trained to discriminate DOM from saline, and the drug appropriate responding at dose of 3.5 mg/kg; type: functional; how it was run: as §1
# [12] = test system: Rattus norvegicus; test: Compound was evaluated in tests of stimulus generalization using animals trained to discriminate DOM from saline, and the drug appropriate responding at dose of 5.0 mg/kg; type: functional; how it was run: as §1
# [13] = test system: Rattus norvegicus; test: Compound was evaluated in stimulus generalization test using animals trained to discriminate TFMPP from saline, and the mean responses per min at dose of 1.0 mg/kg; type: functional; how it was run: as §2
# [14] = test system: Rattus norvegicus; test: Compound was evaluated in tests of stimulus generalization using animals trained to discriminate DOM from saline, and the mean responses per min at dose of 0.6 mg/kg; type: functional; how it was run: as §1
# [15] = test system: Rattus norvegicus; test: Compound was evaluated in tests of stimulus generalization using animals trained to discriminate DOM from saline, and the drug appropriate responding at dose of 2.5 mg/kg; type: functional; how it was run: as §1
# [16] = test system: Rattus norvegicus; test: Compound was evaluated in tests of stimulus generalization using animals trained to discriminate DOM from saline, and the mean responses per min at dose of 3.5 mg/kg; type: functional; how it was run: as §1
# [17] = test system: Rattus norvegicus; test: Compound was evaluated in stimulus generalization studies in DOM trained animals and the number of animals responding /number ot receive dose of drug at dose of 2.5 mg/kg; 4/4; type: functional; how it was run: as §1
# [18] = test system: Rattus norvegicus; test: Compound was evaluated in stimulus generalization studies in DOM trained animals and the number of animals responding /number ot receive dose of drug at dose of 3.5 mg/kg; 4/4; type: functional; how it was run: as §1
# [19] = test system: Rattus norvegicus; test: Compound was evaluated in stimulus generalization studies in DOM trained animals and the number of animals responding /number ot receive dose of drug at dose of 0.6 mg/kg; 3/3; type: functional; how it was run: as §1
# [20] = organism: Rattus norvegicus; test: Compound was tested for the doses at which the animals would be expected to make approximately 50% of their responses on the DOM-appropriate lever; type: functional
# How it was run: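 DOM-trained rats (1.0 mg/kg DOM HCl vs saline, two-lever, VI 15 s, food) were given ip doses 15 min before a 2.5-min extinction session. Where >80% of responses fell on the DOM lever (generalization), the dose expected to give about 50% DOM-lever responding was calculated from dose–response data and reported with 95% confidence limits.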
# [21] = test system: Rattus norvegicus; test: Compound was evaluated in stimulus generalization test using animals trained to discriminate TFMPP from saline, and the drug appropriate responding at dose of 1.0 mg/kg; type: functional; how it was run: as §2
# [22] = test system: Rattus norvegicus; test: Compound was evaluated in stimulus generalization test using animals trained to discriminate TFMPP from saline, and the drug appropriate responding at dose of 3.5 mg/kg; type: functional; how it was run: as §2
# [23] = test system: Rattus norvegicus; test: Stimulus generalization studies in TFMPP trained animals and the number of animals responding /number to receive dose of drug was determined at dose of 4.0 mg/kg; 0/3; type: functional
# [24] = test system: Rattus norvegicus; test: Compound was evaluated in stimulus generalization studies in DOM trained animals and the number of animals responding /number ot receive dose of drug at dose of 5.0 mg/kg; 3/4; type: functional; how it was run: as §1
# [25] = test system: Rattus norvegicus; test: Compound was evaluated in stimulus generalization test using animals trained to discriminate TFMPP from saline, and the drug appropriate responding at dose of 3.0 mg/kg; type: functional; how it was run: as §2
# [26] = test system: Rattus norvegicus; test: Stimulus generalization studies in TFMPP trained animals and the number of animals responding /number to receive dose of drug was determined at dose of 1 mg/kg; 3/3; type: functional; how it was run: as §2
# [27] = test system: Rattus norvegicus; test: Compound was evaluated in stimulus generalization test using animals trained to discriminate TFMPP from saline, and the mean responses per min at dose of 0.5 mg/kg; type: functional; how it was run: as §2
# [28] = test system: Rattus norvegicus; test: Stimulus generalization studies in TFMPP trained animals and the number of animals responding /number to receive dose of drug was determined at dose of 0.5 mg/kg; 3/3; type: functional; how it was run: as §2
# [29] = test system: Rattus norvegicus; test: Compound was evaluated in stimulus generalization studies in DOM trained animals and the number of animals responding /number to receive dose of drug at dose of 2.2 mg/kg; 2/5; type: functional; how it was run: as §1
# [30] = test system: Rattus norvegicus; test: Compound was evaluated in tests of stimulus generalization using animals trained to discriminate DOM from saline, and the drug appropriate responding at dose of 2.7 mg/kg; Not responding; type: functional, organism-based; parameters: dose 2.7 mg/kg; how it was run: as §1
# [31] = test system: Rattus norvegicus; test: Compound was evaluated in stimulus generalization studies in DOM trained animals and the number of animals responding /number to receive dose of drug at dose of 3.0 mg/kg; 1/4; type: functional; how it was run: as §1
# [32] = test system: Rattus norvegicus; test: Compound was evaluated in tests of stimulus generalization using animals trained to discriminate DOM from saline, and the drug appropriate responding at dose of 0.5 mg/kg; type: functional; how it was run: as §1
# [33] = test system: Rattus norvegicus; test: Compound was evaluated in tests of stimulus generalization using animals trained to discriminate DOM from saline, and the mean responses per min at dose of 2.0 mg/kg; type: functional; how it was run: as §1
# [34] = test system: Rattus norvegicus; test: Stimulus generalization studies in TFMPP trained animals and the number of animals responding /number to receive dose of drug was determined at dose of 1 mg/kg; 3/4; type: functional; how it was run: as §2
# [35] = test system: Rattus norvegicus; test: Compound was evaluated in tests of stimulus generalization using animals trained to discriminate DOM from saline, and the mean responses per min at dose of 0.5 mg/kg; type: functional; how it was run: as §1
# [36] = test system: Rattus norvegicus; test: Compound was evaluated in stimulus generalization studies in DOM trained animals and the number of animals responding /number to receive dose of drug at dose of 0.5 mg/kg; 3/3; type: functional; how it was run: as §1
# [37] = test system: Rattus norvegicus; test: Compound was evaluated in stimulus generalization test using animals trained to discriminate TFMPP from saline, and the mean responses per min at dose of 2.5 mg/kg; type: functional; how it was run: as §2
# [38] = test system: Rattus norvegicus; test: Compound was evaluated in stimulus generalization test using animals trained to discriminate TFMPP from saline, and the drug appropriate responding at dose of 0.5 mg/kg; type: functional; how it was run: as §2
# [39] = test system: Rattus norvegicus; test: Compound was evaluated in tests of stimulus generalization using animals trained to discriminate DOM from saline, and the drug appropriate responding at dose of 2.2 mg/kg; Not responding; type: functional, organism-based; parameters: dose 2.2 mg/kg; how it was run: as §1
# [40] = test system: Rattus norvegicus; test: Compound was evaluated in stimulus generalization studies in DOM trained animals and the number of animals responding /number ot receive dose of drug at dose of 2.0 mg/kg; 3/4; type: functional; how it was run: as §1
# [41] = test system: Rattus norvegicus; test: Compound was evaluated in stimulus generalization test using animals trained to discriminate TFMPP from saline, and the drug appropriate responding at dose of 2.5 mg/kg; type: functional; how it was run: as §2
# [42] = test system: Rattus norvegicus; test: Stimulus generalization studies in TFMPP trained animals and the number of animals responding /number to receive dose of drug was determined at dose of 2.5 mg/kg; 5/5; type: functional; how it was run: as §2
# [43] = test system: Rattus norvegicus; test: Compound was evaluated in stimulus generalization studies in DOM trained animals and the number of animals responding /number to receive dose of drug at dose of 2.7 mg/kg; 1/4; type: functional; how it was run: as §1
# [44] = test system: Rattus norvegicus; test: Compound was evaluated in stimulus generalization studies in DOM trained animals and the number of animals responding /number to receive dose of drug at dose of 2.5 mg/kg; 3/6; type: functional; how it was run: as §1
# [45] = test system: Rattus norvegicus; test: Compound was evaluated in tests of stimulus generalization using animals trained to discriminate DOM from saline, and the drug appropriate responding at dose of 3.0 mg/kg; Not responding; type: functional, organism-based; parameters: dose 3 mg/kg; how it was run: as §1
# [46] = test system: Rattus norvegicus; test: Compound was evaluated in tests of stimulus generalization using animals trained to discriminate DOM from saline, and the drug appropriate responding at dose of 2.0 mg/kg; type: functional; how it was run: as §1
# [47] = test system: Rattus norvegicus; test: Stimulus generalization studies in TFMPP trained animals and the number of animals responding /number to receive dose of drug was determined at dose of 1.0 mg/kg; 10/10; type: functional
smiles,measurement,setting,value
CCCN(CCC)c1ccc2cccc(OC)c2n1,Ki,[1],45 µM
same,Ki,[2],50 µM
c1ccc2cc(N3CCNCC3)ccc2c1,Drug responding,[3],3%
same,Activity,[4],2
same,Activity,[5],2
same,Mean response/min,[6],8.7
same,Ki,[1],0.265 µM
same,Mean response/min,[7],16.8
same,Mean response/min,[8],7
same,Mean response/min,[9],7
same,Drug responding,[10],inactive
same,Drug responding,[11],71%
same,Drug responding,[12],88%
same,Mean response/min,[13],20.6
same,Mean response/min,[14],16.1
same,Drug responding,[15],33%
same,Mean response/min,[16],8
same,Activity,[17],4
same,Activity,[18],4
same,Activity,[19],3
same,ED50,[20],2.9 mg/kg
same,Drug responding,[21],6%
same,Ki,[2],0.07 µM
same,Drug responding,[22],25%
same,Activity,[23],0
same,Activity,[24],3
same,Drug responding,[25],12%
same,Activity,[26],3
CCCN(CCC)c1ccc2ccccc2n1,Ki,[1],25 µM
same,Ki,[2],50 µM
c1ccc2nc(N3CCNCC3)ccc2c1 [QUIPAZINE],Ki,[1],0.23 µM
same,Ki,[2],0.23 µM
c1ccc2c(N3CCNCC3)cccc2c1,Mean response/min,[27],19.1
same,Activity,[28],3
same,Activity,[29],2
same,Drug responding,[30],inactive
same,Activity,[31],1
same,Drug responding,[32],14%
same,Mean response/min,[33],8.8
same,Ki,[1],0.005 µM
same,Mean response/min,[7],2.6
same,Activity,[34],3
same,Mean response/min,[35],18
same,Activity,[36],3
same,Mean response/min,[37],16.4
same,Drug responding,[38],15%
same,Drug responding,[39],inactive
same,Activity,[40],3
same,Mean response/min,[13],17.3
same,Drug responding,[15],37%
same,Drug responding,[41],96%
same,Activity,[42],5
same,Activity,[43],1
same,Activity,[44],3
same,ED50,[20],1 mg/kg
same,Drug responding,[21],41%
same,Ki,[2],0.018 µM
same,Drug responding,[45],inactive
same,Drug responding,[46],7%
COc1cccc2ccc(N)nc12,Ki,[1],10.4 µM
same,Ki,[2],35 µM
COc1cc(CC(C)N)c(OC)cc1C (configuration not stated) [DOM],Activity,[47],10
